The structures appear in SMILES notation.

From ChEMBL document CHEMBL1149065, “Synthesis and structure-activity relationships of cytotoxic 7-hydroxy sterols” (J Nat Prod, 1994) come the findings set out here.

One test concerns Saccharomyces cerevisiae. The experiment in a line: Antifungal activity against Saccharomyces cerevisiae RS 322YK (rad 52Y) assessed as DNA damaging activity. It counts as functional, organism-based. Put shortly: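 Growth inhibition of the rad 52 mutant strain RS322YK of *Saccharomyces cerevisiae*, measured as a zone of inhibition. Activity is reported as IC₁₂, the concentration giving a 12 mm diameter inhibition zone, in µg/ml. Sterols were also tested against the wild-type RAD⁺ strain.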

The test system of another test is Vero. The experiment in a line: Cytotoxicity against african green monkey Vero cells. The conditions noted are these: Chlorocebus sabaeus. It counts as cell-based.

With `CC(C)C(=O)CC[C@@H](C)[C@H]1CC[C@H]2[C@@H]3CC=C4C[C@@H](O)CC[C@]4(C)[C@H]3CC[C@]12C`, the IC12 in the test with Saccharomyces cerevisiae is over 8000 µg/mL. Take `CC(C)[C@@]1(CC[C@@H](C)[C@H]2CC[C@H]3[C@@H]4CC=C5C[C@@H](O)CC[C@]5(C)[C@H]4CC[C@]23C)CO1`: in the test with Saccharomyces cerevisiae, the IC12 was over 8000 µg/mL. Still for that read-out and setting: with `C=C(CC[C@@H](C)[C@H]1CC[C@H]2[C@@H]3CC=C4C[C@@H](O)CC[C@]4(C)[C@H]3CC[C@]12C)C(C)C` the figure was over 8000 µg/mL. The IC50 is the concentration at which inhibition is half-maximal. Consider `C=C(CC[C@@H](C)[C@H]1CC[C@H]2[C@@H]3[C@H](O)C=C4C[C@@H](O)CC[C@]4(C)[C@H]3CC[C@]12C)C(C)C`, for which the IC12 in the test on Saccharomyces cerevisiae came to 7 µg/mL. Also, the concentration for half-maximal inhibition (IC50) in the test on Vero turned out to be 58 µM.

On to `CC(C)C(=O)CC[C@@H](C)[C@H]1CC[C@H]2[C@@H]3[C@H](O)C=C4C[C@@H](O)CC[C@]4(C)[C@H]3CC[C@]12C`, for which the IC12 with Saccharomyces cerevisiae was 14 µg/mL. Moreover, the midpoint of inhibition with Vero, the IC50, lay at 9.9 µM. For `CC(C)C(=O)CC[C@@H](C)[C@H]1CC[C@H]2[C@@H]3[C@@H](O)C=C4C[C@@H](O)CC[C@]4(C)[C@H]3CC[C@]12C`, the IC12 in the test on Saccharomyces cerevisiae is over 500 µg/mL. Besides, in the test on Vero, it took 21 µM to reach half-maximal inhibition (IC50).

For the compound `C=C(CC[C@@H](C)[C@H]1CC[C@H]2[C@@H]3[C@@H](O)C=C4C[C@@H](O)CC[C@]4(C)[C@H]3CC[C@]12C)C(C)C`, the IC12 with Saccharomyces cerevisiae was over 8000 µg/mL. The IC50 in the test with Vero was 31 µM. The matching figures for `CC(C)[C@@]1(CC[C@@H](C)[C@H]2CC[C@H]3[C@@H]4[C@@H](O)C=C5C[C@@H](O)CC[C@]5(C)[C@H]4CC[C@]23C)CO1`: over 8000 µg/mL and 16 µM. On the same counts, the results for `CC(C)[C@@]1(CC[C@@H](C)[C@H]2CC[C@H]3[C@@H]4[C@H](O)C=C5C[C@@H](O)CC[C@]5(C)[C@H]4CC[C@]23C)CO1` are 0.2 µg/mL and over 100 µM.
